Data set [1] relates to Peritoneal macrophage. The data set can be described thus: Cytotoxicity against Wistar rat peritoneal macrophages assessed as assessed as lysosomal activity at 10^-5 to 10^-1 mM after 24 hrs by neutral red dye-based assay. The format is cell-based. Particulars: dose 0.00001-0.1 mM. In short, it runs like this:
(§1)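 Freshly isolated primary rat splenocytes and peritoneal macrophages. Read-out is neutral red accumulation, taken as lysosomal function. Results are compared with RPMI-treated control cells.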

Data set [2] deals with Peritoneal macrophage. Nature of the data set: Cytotoxicity against Wistar rat peritoneal macrophages assessed as reduction in cell viability at 10^-5 to 10^-1 mM after 24 hrs by MTT assay. The format is cell-based. Particulars: dose 0.00001-0.1 mM. In short, it runs like this: (§2)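 Freshly isolated primary rat spleen lymphocytes and peritoneal macrophages, cultured separately. Read-out is MTT metabolism, taken as mitochondrial reductase activity. Values are mean percentages with SD, relative to RPMI-treated control cells.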
Background: Tetrazolium dyes change colour on reduction, which living cells bring about.

Data set [3] in a line: Cytotoxicity against Wistar rat splenocytes assessed as lysosomal activity at 10^-5 to 10^-1 mM after 24 hrs by neutral red dye-based assay. It is filed as tissue-based. As to conditions: splenocyte, dose 0.00001-0.1 mM. The gist of the method: as §1
Data set [4] in a line: Cytotoxicity against Wistar rat splenocytes assessed as reduction in cell viability at 10^-5 to 10^-1 mM after 24 hrs by MTT assay. The format is tissue-based. As to conditions: splenocyte, dose 0.00001-0.1 mM. In short, it runs like this: as §2
In data set [5] the test system is Peritoneal macrophage. The data set can be described thus: Inhibition of MPO in Wistar rat peritoneal macrophages assessed as oxidation of 1,2-diaminobenzene at 10^-5 to 10^-1 mM. It is filed as tissue-based. As to conditions: dose mM 0.00001-0.1, time 24.0 hrs.
The test system of data set [6] is Peritoneal macrophage. Nature of the data set: Cytotoxicity against Wistar rat peritoneal macrophages assessed as reduction in cell viability at 100 uM after 24 hrs by MTT assay. It is filed as cell-based. The gist of the method:
as §2

A short description of data set [7]: Cytotoxicity against Wistar rat splenocytes assessed as lysosomal activity at 100 uM after 24 hrs by neutral red dye-based assay. Particulars: splenocyte. It is filed as tissue-based. The gist of the method: as §1
Data set [8] is described as follows: Cytotoxicity against Wistar rat splenocytes assessed as reduction in cell viability at 100 uM after 24 hrs by MTT assay. It is filed as tissue-based. As to conditions: splenocyte. In short, it runs like this:
as §2

The subject of data set [9] is Peritoneal macrophage. Nature of the data set: Cytotoxicity against Wistar rat peritoneal macrophages assessed as lysosomal activity at 100 uM after 24 hrs by neutral red dye-based assay. It is filed as cell-based. The gist of the method:
as §1

In data set [10] the test system is Peritoneal macrophage. The data set can be described thus: Cytotoxicity against Wistar rat peritoneal macrophages assessed as lysosomal activity at 10 to 100 uM after 24 hrs by neutral red dye-based assay. As to conditions: dose 10-100 µM. It is filed as cell-based. In short, it runs like this:
as §1

For four compounds, Activity and inhibition results are on record in ChEMBL document CHEMBL4665848, “Constituents of Bupleurum praealtum and Bupleurum veronense with Potential Immunomodulatory Activity” (J Nat Prod, 2020).

Calls of active or inactive are those of the source. No cut-off for these calls is given here.

With `CC/C=C/C=C/C=C/C=C\CCCCOC(=O)[C@H](OC(C)=O)C(C)C`, the Activity entry (in the data set on Peritoneal macrophage [1]; in the data set with Peritoneal macrophage [2]; in data set [3]; in data set [4]) was “Non-Toxic” in each case.
Consider `CC/C=C/C=C/C=C/C=C\CCCCOC(=O)[C@H](O)C(C)C`, for which the Activity entry (in the data set on Peritoneal macrophage [1]; in the data set with Peritoneal macrophage [2]; in data set [3]; in data set [4]) was “Non-Toxic” each time. In the data set with Peritoneal macrophage [5], the inhibition entry is “Active”.
Turning to `CC/C=C/C=C/C=C/C=C/[C@@H]1CCC(=O)O1`, the Activity entry (in the data set with Peritoneal macrophage [6]; in data set [7]; in data set [8]; in the data set with Peritoneal macrophage [9]) was “Toxic” each time. Besides, the inhibition entry in the data set with Peritoneal macrophage [5] is “Active”.
Turning to `COc1ccc(C[C@H]2COC(=O)[C@@H]2Cc2ccc(OC)c(OC)c2)cc1OC`, the Activity entry (in data set [7]; with Peritoneal macrophage [10]) was “Non-Toxic” in each case.
